Experiment [1] concerns MZM-REP protein of Mib1 with deletion of residues 315-330. Put plainly: ITC with crystallization construct MZM-REP. It is filed as binding. The conditions noted are these: Table S1. The procedure, abridged: (§1)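 MZM-REP protein is expressed as an N-terminal His6-SUMO fusion and loaded in the ITC cell at 42 μM, 25 C, stirred at 1000 RPM. Jag1 tail polypeptide is the titrant. Binding parameters come from a one-site binding model fit.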

Experiment [2] concerns Mib1 with Asp to Asn mutations in one or both Mib repeat(s). Put plainly: Co-immunoprecipitation with Mib1 Asp to Asn mutants in one or both Mib repeat. It is filed as cell-based. The following applies: HEK293T cells, Figure S3D.
Experiment [3] has as its system Mib1 with deletion of either the MZM or REP region. The experiment in a line: Co-immunoprecipitation with Mib1 lacking MZM or REP region. It is filed as cell-based. The conditions noted are these: HEK293T cells, Figure S1A.
For the next experiment, the system named is mutated Mib1 (ΔRNG). The experiment in a line: Co-immunoprecipitation with Mib1 mutated at MZM and/or REP interface. It is filed as cell-based. The following applies: HEK293T cells, Figure 5D. The procedure, abridged: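 Myc-tagged Mib1 (ΔRNG) and V5-tagged Jag1 co-transfected into sub-confluent HEK293T cells by lipofection. After 48 hr, cells lysed on ice in 0.5% Fos-Choline 12, 50 mM HEPES pH 7.4, 150 mM NaCl, DTT, ZnCl2, CaCl2 and protease inhibitors. Cleared lysate incubated with anti-V5 agarose for 1 hr at 4 C. Beads washed 3x, then analysed by anti-Myc and anti-V5 Western blot.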

The test system of another experiment is MZM-REP, REP mutant. Put plainly: ITC with REP mutant of MZM-REP. It is filed as binding. The conditions noted are these: 25 C; 42 μM; HEPES pH 7.4, 500 mM NaCl; REP side mutated; Figure 5C. The method, boiled down:
as §1

For “Jag1: Jag1 construct, V5-tagged in co-immunoprecipitation”, the “effect of Mib1 Δ315-330 deletion on binding to Jag1” value in experiment [1] is on record as “does not deleteriously affect binding”. The “contribution of Mib repeats to C-box binding, co-immunoprecipitation” value in experiment [2] is given as “first Mib repeat exerts a dominant role in C-box binding”. The “co-immunoprecipitation with Mib1 lacking MZM or REP region” value in experiment [3] is given as “eliminates co-immunoprecipitation (co-IP)”. Besides, the “co-immunoprecipitation with Mib1, both interfaces mutated” value in the experiment on mutated Mib1 (ΔRNG) (both interfaces in combination) is “prevent co-immunoprecipitation”. Moreover, in the experiment on mutated Mib1 (ΔRNG) (mutation targeting MZM:N-box interface alone), the “co-immunoprecipitation with Mib1, MZM interface mutated” value is “prevent co-immunoprecipitation”. Moreover, the “co-immunoprecipitation with Mib1, REP interface mutated” value in the experiment with mutated Mib1 (ΔRNG) (mutation targeting REP:C-box interface alone) is “prevent co-immunoprecipitation”.
For “full-length tail: Jag1 intracellular tail; HA-tagged in ubiquitin transfer; as DLL4 chimera in reporter assay”, in the experiment on MZM-REP, REP mutant, the “binding to REP mutant by ITC” value was “attenuates binding”.

Source of the values: article PMC4355479 (Molecular cell, 2015).
